In ChEMBL document CHEMBL1821684, “A novel and efficient one-pot synthesis of symmetrical diamide (bis-amidate) prodrugs of acyclic nucleoside phosphonates and evaluation of their biological activities” (Eur J Med Chem, 2011):
Activity calls are given as the source filed them. The rule behind the calls is not given here.

How the values were obtained:
[1] = Cytotoxicity against human MT2 cells assessed as inhibition of cell proliferation after 5 days by luminescence assay; type: cell-based
Summary of the method: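 Uninfected MT-2 cells at 3 × 10^3 cells/well were run on replicate plates alongside the antiviral assay, with 3-fold serial compound dilutions in triplicate and 0.5% DMSO final. After 5 days at 37 °C, viability was read by CellTiter-Glo luminescence. CC50 came from non-linear regression of multiple data sets.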

Mus musculus [2] = species: Mus musculus; assay: Immunomodulatory activity in C57BL/6 mouse peritoneal cells assessed as inhibition of LPS-induced NO production at 25 uM after 24 hrs by Griess reagent method; type: functional
Summary of the method: (§1)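 Peritoneal cells pooled from 4 female C57BL/6 mice (8–10 weeks) were seeded at 2 × 10^6 cells/mL in complete RPMI-1640 with 10% FBS, at 37 °C and 5% CO2. Compound was given alone or with IFN-γ (5000 pg/mL) or IFN-γ plus E. coli LPS (100 pg/mL) for 24 h. Supernatant nitrite was measured with Griess reagent (5 min, A540) against a nitrite calibration curve.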

[3] = test system: Human immunodeficiency virus 1; assay: Antiviral activity against HIV1 3B infected in human MT-2 cells assessed as reduction in virus-induced cytopathic effect after 5 days by luminescence assay; type: functional, organism-based; settings: Human immunodeficiency virus 1, 3B, MT2, 120 h
Summary of the method: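 MT-2 cells were kept below 0.6 × 10^6 cells/mL and infected in bulk with HIV-1 IIIB for 3 h at MOI 0.0055. They were seeded at 3 × 10^3 cells/well with 3-fold serial compound dilutions in triplicate, 0.5% DMSO final. After 5 days at 37 °C, cytopathic effect was read by CellTiter-Glo luminescence. EC50 came from non-linear regression of multiple data sets.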

Mus musculus [4] = species: Mus musculus; assay: Immunostimulatory activity in C57BL/6 mouse peritoneal cells assessed as stimulation of LPS-induced NO production at 25 uM after 24 hrs by Griess reagent method; type: functional; summary of the method: as §1
[5] = Antiproliferative activity against human HepG2 after 72 hrs by XTT assay; type: functional; settings: HepG
Summary of the method: (§2)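 CCRF-CEM, HL-60 and HeLa S3 cells were grown in RPMI 1640 with 5% calf fetal serum, and Hep G2 cells in Eagle's MEM with 10% calf fetal serum. Cells were exposed to compound, and growth was ended 72 h after drug addition. Viability was then quantified by the XTT spectrophotometric assay.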

HL-60 = assay: Antiproliferative activity against human HL60 after 72 hrs by XTT assay; type: functional, cell-based; settings: HL-60, 72 h; summary of the method: as §2
[6] = Antiproliferative activity against human HeLaS3 after 72 hrs by XTT assay; type: functional; settings: HeLa S3, 72 h; summary of the method: as §2
CCRF-CEM = assay: Antiproliferative activity against human CCRF-CEM after 72 hrs by XTT assay; type: functional, cell-based; summary of the method: as §2

| SMILES | CC50 at 120 h [1] [µM] | inhibition (Mus musculus [2]) | EC50 [3] [µM] | Activity (Mus musculus [4]) | IC50 [5] [µM] | IC50 (HL-60) [µM] | IC50 [6] [µM] | IC50 (CCRF-CEM) [µM] |
| --- | --- | --- | --- | --- | --- | --- | --- | --- |
| CCOC(=O)[C@H](C)NP(=O)(COCCOc1cc(N)nc(N)n1)N[C@@H](C)C(=O)OCC | 73.3 | inactive | 1.13 | inactive |  |  |  |  |
| C[C@H](Cn1cnc2c(N)nc(N)nc21)OCP(=O)(O)O | > 100 |  | 0.94 |  |  |  |  |  |
| CCOC(=O)[C@H](C)NP(=O)(CO[C@H](C)Cn1cnc2c(N)nc(F)nc21)N[C@@H](C)C(=O)OCC | > 100 | inactive | 5.51 | inactive |  |  |  |  |
| CCOC(=O)[C@H](C)NP(=O)(COCCn1cnc2c(NC3CCCCCCC3)nc(N)nc21)N[C@@H](C)C(=O)OCC |  | inactive |  | inactive |  |  |  |  |
| CCOC(=O)[C@H](C)NP(=O)(CO[C@H](C)Cn1cnc2c(N)nc(N)nc21)N[C@@H](C)C(=O)OCC | > 100 | inactive | 0.29 | inactive |  |  |  |  |
| Nc1nc(NC2CC2)c2ncn(C[C@@H](CF)OCP(=O)(O)O)c2n1 | > 100 |  | 13.2 |  |  |  |  |  |
| CCOC(=O)[C@H](C)NP(=O)(CO[C@H](CF)Cn1cnc2c(NC3CC3)nc(N)nc21)N[C@@H](C)C(=O)OCC | > 100 | inactive | 10.7 | inactive |  |  |  |  |
| C[C@H](Cn1cnc2c(N)nc(F)nc21)OCP(=O)(O)O | > 100 |  | > 85.3 |  |  |  |  |  |
| CCOC(=O)[C@H](C)NP(=O)(COCCn1cnc2c(NC3CC3)nc(N)nc21)N[C@@H](C)C(=O)OCC [RABACFOSADINE] |  | inactive |  | inactive | 1.74 | 0.78 | 2.15 | 0.48 |
| CCOC(=O)[C@H](C)NP(=O)(COCCn1cnc2c(=O)[nH]c(N)nc21)N[C@@H](C)C(=O)OCC |  | inactive |  | inactive | 2.32 | 3.02 | 3.94 | 1.22 |
| CCOC(=O)[C@H](C)NP(=O)(CO[C@H](CF)Cn1cnc2c(N)ncnc21)N[C@@H](C)C(=O)OCC | > 100 | inactive | 0.54 | inactive |  |  |  |  |
